This sample holds only a part of the variants without activity.
B1: tRNA (parent)
chain: GUUCCGUUGGCGUAAUGGUAACGCGUCUCCCUCCUAAGGAGAAGACUGCGGGUUCGAGUCCCGUACGGAACG

Variants of: B1
Test: yeast fitness relative to wild type (ratio to wild type); higher = fitter; tRNA-Arg(CCU), competitive growth, 37 C, YPD
Procedure, shortened: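 Start and end populations of a pooled competition were compared by 100-nucleotide paired-end sequencing of gene amplicons. The Saccharomyces cerevisiae strains carried tRNA-Arg(CCU) gene variants at the native genomic locus, synthesised with a 3% per-site mutation rate at 69 sites, and competed in YPD at 37°C for 24 hours in six parallel replicates. Darwinian fitness relative to wild type was based on the change in genotype frequencies. Genotypes required ≥ 100 starting reads, and estimates < 0.5 were set to 0.5.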

GUUCCGUUGGUGUAAUGGUAAUGCGUCUCCCUCCUAAGGAGAAGACUGCGGGUUCGAGUCCCGUUCGGUACG [C11U C22U A65U A69U] and GUUCCGUUGGUGUAAUGGUAAUGCGUCUCCCUCAUAAGGUGAAGACUGCGGGUUCGAGUCCCGUACGGAACG [C11U C22U C34A A40U] cannot be ordered by yeast fitness: at most 0.5 for the first, at most 0.5 for the second.

GUUCCGUUGGUGUAAUGGUAAUGCGUCUCCCUCCUAAGGAGAAGACUGCGGGUUCGAGUCCCGUAUGGACCG [C11U C22U C66U A70C] and GUUCCGUUGGUGUAAUGGUAAUGCGUCUCCCUCCUAAGGAGAAGACUGCGGGUCCCAAUCCCGUACGGAACG [C11U C22U U54C G56C G58A] cannot be ordered by yeast fitness: at most 0.5 for the first, at most 0.5 for the second.

Going from GUUCCGUUGGUGUAAUGGUAACGAGUCUCCCUCCUAAGGAGGAGACUGCGGGUUCGUGUCCCGAACGGUACG [C11U C24A A42G A57U U64A A69U] to GUUCCGUUGGUGUAAUGGUAACGAGUCUCCCUCCUAAGGAGAAGACUGCGGGUUCGAGUCCCGUACGCAACG [C11U C24A G68C], the yeast fitness falls from 0.505 to at most 0.5.

GUUCCGUUGGUGUAAUGGUAACGGGUCUCCCUCCUCGGGAGAAGACUGCGGGUUCGAGUCCCGUACGGACCG [C11U C24G A36C A37G A70C] and GUUCCGUUGGUGUAAUGGUAACGGGUCUCCCUCCUAAGGAGAAGACUGCGGGUUCGGGUCCCGUACGGAACG [C11U C24G A57G] cannot be ordered by yeast fitness: at most 0.5 for the first, at most 0.5 for the second.

First: GUUCCGUUGGUGUAAUGGUAACGGGUCUCCCUACUAAGGCGAAGACUGCGGGUUCGAGUCCCGUAUGGAACG [C11U C24G C33A A40C C66U]
Second: GUUCCGUUGGUGUAAUGGUAACGGGUCUCCCUACUAAGGAGGAGACUGCGGGUUCGAGUCCCGUACGGAACG [C11U C24G C33A A42G]
The yeast fitness of the first is higher: 0.743 for the first, at most 0.5 for the second.

GUUCCGUUGGUGUAAUGGUAACGGGUCUCCCUCCUAAGGAGAAGACUGCGGGUUCGAGAACCGUACGGAACG [C11U C24G U59A C60A] and GUUCCGUUGGUGUAAUGGUAACGUGUCUGCCUCCUAAAGCGAAGACUGCGGGUUCGAGUCCCGUACGGAACG [C11U C24U C29G G38A A40C] cannot be ordered by yeast fitness: at most 0.5 for the first, at most 0.5 for the second.

GUUCCGUUGGUGUAAUGGUAACGUGUCUGCCUCCUAAAGCGAAGACUGCGGGUUCGAGUCACGUGCGGAACG [C11U C24U C29G G38A A40C C61A A65G] and GUUCCGUUGGUGUAAUGGUAACGCGUAUCCCUCCUAAGGAGAAGACUGCGGGUGCGAGUCCCGUACGGAACG [C11U C27A U54G] cannot be ordered by yeast fitness: at most 0.5 for the first, at most 0.5 for the second.

First: GUUCCGUUGGUGUAAUGGUAACGCGUGUCCCUCCUAAGGAGACGACUGCGGGUUCGUGUCCCGUACGGAACG [C11U C27G A43C A57U]
Second: GUUCCGUUGGUGUAAUGGUAACGCGUGUCCCUCCUAAGGAGAUGACUGCGGGUUCGAGUCCCAUACGGAACG [C11U C27G A43U G63A]
The yeast fitness of the first is higher: 0.696 for the first, at most 0.5 for the second.

Compared with GUUCCGUUGGUGUAAUGGUAACGCGUUUCCAUCCUAAGGAGGAGACUGGGAGUUCGAGUCCCGUACGCAACG [C11U C27U C31A A42G C49G G51A G68C], GUUCCGUUGGUGUAAUGGUAACGCGUCUACCUCCUUAGGAGAAGACUGCCGGUUGGAGUCGCGUACGGAACG [C11U C29A A36U G50C C55G C61G] is higher in yeast fitness: at most 0.5 for the first, 0.592 for the second.

Going from GUUCCGUUGGUGUAAUGGUAACGCGUCUGCCUCCUAAGGAGAAGACUGCGGGUUCGAGUCCCGUACGGAACG [C11U C29G] to GUUCCGUUGGUGUAAUGGUAACGCGUCUGCCUCCUACGGAGUAGACUGCGGGUUCGGGUCCCGUACAGAACG [C11U C29G A37C A42U A57G G67A], the yeast fitness falls from 0.687 to 0.566.

First: GUUCCGUUGGUGUAAUGGUAACGCGUCUGCCUUCUAAGGAGAAGACUGCGGGUUCGAGUUCCGUUCGGUACG [C11U C29G C33U C60U A65U A69U]
Second: GUUCCGUUGGUGUAAUGGUAACGCGUCUUCCUCCUAAGGAGAAGACUGCGGGUUCGAGUCCCGUACGGAACG [C11U C29U]
The yeast fitness of the first is lower: at most 0.5 for the first, 0.738 for the second.

GUUCCGUUGGUGUAAUGGUAACGCGUCUUCCUCCUUAGGAGAAGACUGCGGGUUCGAGUCCCGUAUAGAACG [C11U C29U A36U C66U G67A] and GUUCCGUUGGUGUAAUGGUAACGCGUCUUCCUCCUAAGGAGAAGACUGCGGGUUCGAGCCCCGUACGGAACG [C11U C29U U59C] cannot be ordered by yeast fitness: at most 0.5 for the first, at most 0.5 for the second.

Compared with GUUCCGUUGGUGUAAUGGUAACGCGUCUCACUCCUAAGGAGAAGACUGCGGGUUCGAGUCCCGUACGGAACG [C11U C30A], GUUCCGUUGGUGUAAUGGUAACGCGUCUCGCUCCUAAGGCGAAGACUGCGGGUUCGAGUCUCGUACGGAACG [C11U C30G A40C C61U] is lower in yeast fitness: 0.823 for the first, at most 0.5 for the second.

GUUCCGUUGGUGUAAUGGUAACGCGUCUCGCUCCAAAGGAGAAGAUUGCGAGUUCAAGUCCCGUACGGAACG [C11U C30G U35A C46U G51A G56A] and GUUCCGUUGGUGUAAUGGUAACGCGUCUCUCUCCUAAGGAGAAGACUGCGGGUUCGAGUCCCGUAAGGAACG [C11U C30U C66A] cannot be ordered by yeast fitness: at most 0.5 for the first, at most 0.5 for the second.

Going from GUUCCGUUGGUGUAAUGGUAACGCGUCUCUCUCCUAAGGAGAAGACUGCGGCUUCGAGUCCCGUACGGAACG [C11U C30U G52C] to GUUCCGUUGGUGUAAUGGUAACGCGUCUCCGUCCUAAGGAGAAGACUGCGGGUUCGAGUCCCGUACGGAUCG [C11U C31G A70U], the yeast fitness rises from at most 0.5 to 0.598.

Compared with GUUCCGUUGGUGUAAUGGUAACGCGUCUCCGUCCUAAGGAGAAGAAUGCGGGUUCGAGUCCCCUUCGGAACG [C11U C31G C46A G63C A65U], GUUCCGUUGGUGUAAUGGUAACGCGUCUCCGUCCUAAGGAGAAGAGUGCGGAUUCGAGUCCCGUAUGGAACG [C11U C31G C46G G52A C66U] is lower in yeast fitness: 0.531 for the first, at most 0.5 for the second.

First: GUUCCGUUGGUGUAAUGGUAACGCGUCUCCGUCCUAAGGAGAAGACUGUGGGUUCGAGUCCCGUACAGAACG [C11U C31G C49U G67A]
Second: GUUCCGUUGGUGUAAUGGUAACGCGUCUCCUUCCUAAGGCGAAGACUGCGGGUUCGAGUCCCGUACGGAACG [C11U C31U A40C]
The yeast fitness of the first is lower: at most 0.5 for the first, 0.697 for the second.

GUUCCGUUGGUGUAAUGGUAACGCGUCUCCUUCCUAAGGAGAAGAGAGCGGGUUCGAGUCCCGUCCGGAACG [C11U C31U C46G U47A A65C] and GUUCCGUUGGUGUAAUGGUAACGCGUCUCCUUCCUAAGGAGAAGACUGCGGGUUCGAGUCUCGUACGGUACG [C11U C31U C61U A69U] cannot be ordered by yeast fitness: at most 0.5 for the first, at most 0.5 for the second.

GUUCCGUUGGUGUAAUGGUAACGCGUCUCCUUCCUAAGCUGAAGACUGCGGGUUCGAGUCCCGUACGGAACG [C11U C31U G39C A40U] showed a yeast fitness of 0.544.
